Experimental data as given in ChEMBL document CHEMBL1157427, “In vitro and in vivo anti-tumoral activities of imidazo[1,2-a]quinoxaline, imidazo[1,5-a]quinoxaline, and pyrazolo[1,5-a]quinoxaline derivatives” (Bioorg Med Chem, 2008).
Calls of active or inactive are those of the source. The rule behind the calls is not given here.

Test system: Raji
Test: Cytotoxicity against human Raji cells after 96 hrs by MTT assay
Format: functional, cell-based
Conditions: not given
In short: (§1)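 Cells were seeded at 5000/well in DMEM (M4Be) or RPMI-1640 (others) and attached overnight. They were then exposed for 96 h at 37 °C, 5% CO2 to 10^-4 to 10^-10 […] in 1% DMSO/medium. MTT was added for 4 h, formazan dissolved in isopropanol/1 M HCl, and OD read at 570 nm. Survival was taken as % of vehicle control and IC50 as 50% growth inhibition. ≥3 experiments in triplicate; mean ± SD.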

Q: For CNc1nc2ccccc2n2c(CCc3ccccc3)cnc12, which IC50 is on record?
A: 6.23 µM

Q: With CN(Cc1cnc2nc(N)nc(N)c2n1)c1ccc(C(=O)N[C@@H](CCC(=O)O)C(=O)O)cc1 [METHOTREXATE] as the compound, how does the IC50 read?
A: 0.04 µM

Test system: A-375
Test: Cytotoxicity against human A375 cells after 96 hrs by MTT assay
Format: functional, cell-based
Conditions: A-375, 96 h
In short: as §1

Q: For COc1nc2ccccc2n2c(CCc3ccccc3)cnc12, which IC50 is on record?
A: 47.8 µM

Q: With Clc1nc2ccccc2n2c(CCc3ccccc3)cnc12 as the compound, how does the IC50 read?
A: 24 µM

Q: Which IC50 does the source give for Cc1cccc(Cl)c1Nc1nc2ccccc2n2c(CCc3ccccc3)cnc12 here?
A: 329 µM

Q: With CNc1nc2ccccc2n2c(CC(C)C)cnc12 as the compound, how does the IC50 read?
A: 31.6 µM

Q: For CC(C)Cc1cc2c(N(C)C)nc3ccccc3n2n1, which IC50 is on record?
A: 101 µM

Q: With CC(C)Cc1cnc2c(N(C)C)nc3ccccc3n12 as the compound, how does the IC50 read?
A: 66.3 µM

Q: Which IC50 does the source give for CNc1nc2ccccc2n2c(C)ncc12 here?
A: 100 µM

Q: With CN(C)c1nc2ccccc2n2c(CCc3ccccc3)cnc12 as the compound, how does the IC50 read?
A: 80.1 µM

Q: For Cc1cccc(Cl)c1Nc1nc2ccccc2n2c(CC(C)C)cnc12, which IC50 is on record?
A: > 400 µM

Q: With Nc1nc2ccccc2n2c(CCc3ccccc3)cnc12 as the compound, how does the IC50 read?
A: 2.35 µM

Q: Which IC50 does the source give for CNc1nc2ccccc2n2cncc12 here?
A: 85.3 µM

Q: For CNc1nc2ccccc2n2c(-c3ccccc3)ncc12, which IC50 is on record?
A: > 400 µM

Q: With CNc1nc2ccccc2n2nc(CC(C)C)cc12 as the compound, how does the IC50 read?
A: 78.6 µM

Q: For CN(C)c1nc2ccccc2n2cncc12, which IC50 is on record?
A: 121 µM

Test system: MCF7
Test: Cytotoxicity against human MCF7 cells after 96 hrs by MTT assay
Format: functional, cell-based
Conditions: MCF7, 96 h
In short: as §1

Q: For CNc1nc2ccccc2n2c(CCc3ccccc3)cnc12, which IC50 is on record?
A: 1.08 µM

Test system: not listed separately
Test: Cytotoxicity against human M4Be cells after 96 hrs by MTT assay
Format: functional, cell-based
Conditions: not given
In short: as §1

Q: With CNc1nc2ccccc2n2c(CCc3ccccc3)cnc12 as the compound, how does the IC50 read?
A: 2.58 µM

Q: With CC(C)Cn1cnc2c(N)nc3ccccc3c21 [IMIQUIMOD] as the compound, how does the IC50 read?
A: 33.5 µM

Test system: LS174T
Test: Cytotoxicity against human LS174T cells after 96 hrs by MTT assay
Format: functional, cell-based
Conditions: not given
In short: as §1

Q: With CNc1nc2ccccc2n2c(CCc3ccccc3)cnc12 as the compound, how does the IC50 read?
A: 4.12 µM

Q: For CCc1c2c(nc3ccc(OC(=O)N4CCC(N5CCCCC5)CC4)cc13)-c1cc3c(c(=O)n1C2)COC(=O)[C@]3(O)CC [IRINOTECAN], which IC50 is on record?
A: 1.16 µM

Q: With CC(C)Cn1cnc2c(N)nc3ccccc3c21 [IMIQUIMOD] as the compound, how does the IC50 read?
A: 34.4 µM

Test system: M4Be
Test: Antitumor activity against human M4Be cells xenografted Swiss nude mouse assessed as reduction in tumor volume at 20 mg/kg, ip administered twice a week for 3 weeks measured from day 18 to day 55
Format: functional, organism-based
Set-up: dose 20 mg/kg
Conditions: not given
In short: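 Female Swiss nude mice (7 weeks old) were given 3×10^6 M4Be cells s.c. in the flank. At ~0.7 cm3 they were randomized, 6 per group, and received 20 mg/kg twice weekly (Mon/Thu) for 3 weeks in intralipid/DMSO (50:50), with the cycle repeated after 15 days. Controls received vehicle. Calipers twice weekly, V = 0.5ab². Repeated-measures ANOVA with contrast test, significance 0.02. Mean ± SEM.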

Q: Which Activity does the source give for CNc1nc2ccccc2n2c(CCc3ccccc3)cnc12 here?
A: Active

Test system: not listed separately
Test: Toxicity in ip dosed Swiss mouse
Format: organism-based
Conditions: in vivo
In short: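 Single intraperitoneal doses of 30 to 300 mg/kg given to healthy Swiss mice. Compound dissolved in intralipid/DMSO (50:50, v/v) because of poor water solubility. Read-out is the 50% lethal dose (LD50).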

Q: With CNc1nc2ccccc2n2c(CCc3ccccc3)cnc12 as the compound, how does the LD50 read?
A: > 300 mg/kg

Test system: not listed separately
Test: Cytotoxicity against human RPMI7591 cells after 96 hrs by MTT assay
Format: functional, cell-based
Conditions: not given

Q: With CNc1nc2ccccc2n2c(CCc3ccccc3)cnc12 as the compound, how does the IC50 read?
A: 4.23 µM

Q: For CC(C)Cn1cnc2c(N)nc3ccccc3c21 [IMIQUIMOD], which IC50 is on record?
A: 53.7 µM
